From ChEMBL document CHEMBL1139384, “First Cdc7 kinase inhibitors: pyrrolopyridinones as potent and orally active antitumor agents. 2. Lead discovery” (J Med Chem, 2009)
pIC50: −log10 of the molar value. Activity calls are given as the source filed them. No cut-off for these calls is given here.

Experiments:
[1] = target: Mast/stem cell growth factor receptor Kit (Homo sapiens, UniProt P10721); assay: Inhibition of KIT
[2] = target: Cyclin-dependent kinase 4 (Homo sapiens, UniProt P11802); assay: Inhibition of CDK4
Chain of Cyclin-dependent kinase 4 (P11802 whole entry): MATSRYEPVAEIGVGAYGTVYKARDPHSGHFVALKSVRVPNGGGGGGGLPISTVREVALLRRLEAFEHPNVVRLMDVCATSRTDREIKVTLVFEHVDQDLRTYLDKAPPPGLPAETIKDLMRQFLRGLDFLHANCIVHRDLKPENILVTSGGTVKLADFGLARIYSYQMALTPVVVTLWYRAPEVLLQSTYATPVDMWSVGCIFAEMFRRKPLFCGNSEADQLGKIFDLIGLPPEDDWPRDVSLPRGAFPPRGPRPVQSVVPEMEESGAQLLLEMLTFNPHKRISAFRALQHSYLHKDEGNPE

[3] = AUC (0 to infinity) in Beagle dog at 10 mg/kg, po administered as single dose; format: ADME, organism-based, Canis lupus familiaris; set-up: time infinity, dose 10 mg/kg, route oral; conditions: plasma
Summary of the method: (§1)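 Single iv or oral dose in 5% dextrose to overnight-fasted animals. Nu/Nu mice: males, 3 per route, saphenous bleeds to 24 h. Han-Wistar rats: males, 3 per route, jugular bleeds to 24 h. Beagle dogs: 2 per sex, iv and po crossover 2 weeks apart, jugular bleeds to 48 h. Plasma by LC/MS/MS; noncompartmental parameters, AUC by linear trapezoid with extrapolation.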

[4] = target: Mitogen-activated protein kinase 11 (Homo sapiens, UniProt Q15759); assay: Inhibition of P38beta
Chain of Mitogen-activated protein kinase 11 (Q15759 whole entry): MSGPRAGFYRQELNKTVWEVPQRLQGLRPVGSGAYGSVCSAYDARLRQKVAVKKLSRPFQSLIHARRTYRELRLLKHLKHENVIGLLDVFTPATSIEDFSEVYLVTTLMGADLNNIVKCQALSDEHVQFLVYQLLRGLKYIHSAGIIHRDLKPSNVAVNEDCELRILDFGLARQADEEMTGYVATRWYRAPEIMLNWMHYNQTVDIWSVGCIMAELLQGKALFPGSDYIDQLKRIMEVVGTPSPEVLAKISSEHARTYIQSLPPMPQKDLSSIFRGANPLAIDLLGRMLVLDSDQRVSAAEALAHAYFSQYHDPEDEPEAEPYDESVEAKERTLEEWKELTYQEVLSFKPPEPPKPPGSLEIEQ

[5] = Inhibition of Cdk2E
[6] = AUC (0 to infinity) in nu/nu mouse at 10 mg/kg, po administered as single dose; format: ADME, organism-based; set-up: time infinity, dose 10 mg/kg, route oral; conditions: plasma; summary of the method: as §1
[7] = Cmax in Beagle dog at 5 mg/kg, iv administered as single dose; format: ADME, organism-based, Canis lupus familiaris; set-up: dose 5 mg/kg, route intravenous; conditions: in vivo; summary of the method: as §1
[8] = target: Cytochrome P450 2C8 (Homo sapiens, UniProt P10632); assay: Inhibition of human CYP2C8; format: ADME
[9] = Inhibition of CK2
[10] = Antiproliferative activity against mouse NIH/3T3 cells after 72 hrs by luciferase based assay; format: cell-based; conditions: NIH3T3, 72 h
Summary of the method: (§2)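 Cells seeded at 2500–5000/well in complete medium (RPMI1640, McCoy's or DMEM with 10% FCS, by line); compound added after 24 h, 72 h at 37 °C, 5% CO2.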

[11] = Cmax in Wistar rat at 20 mg/kg, po administered as single dose; conditions: in vivo
[12] = tested on: Hepatocyte; assay: Metabolic stability in rat hepatocytes assessed as intrinsic clearance at 1 uM; format: cell-based; conditions: Liver
[13] = Oral bioavailability in nu/nu mouse at 10 mg/kg administered as single dose; format: ADME, organism-based; conditions: in vivo
Summary of the method: (§3)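 Overnight-fasted male Nu/Nu mice got a single 10 mg/kg dose in 5% dextrose, iv or po, three mice per route. Saphenous blood was drawn at 0.083 (iv) or 0.25 (po), 0.5, 1, 6 and 24 h. Plasma was assayed by LC/MS/MS and analysed noncompartmentally. Tmax is the observed peak time, Vss = CL·MRT, and F is the ratio of dose-normalized AUC∞ po/iv.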

[14] = target: Hepatocyte growth factor receptor (Homo sapiens, UniProt P08581); assay: Inhibition of MET
Chain of Hepatocyte growth factor receptor (P08581 whole entry): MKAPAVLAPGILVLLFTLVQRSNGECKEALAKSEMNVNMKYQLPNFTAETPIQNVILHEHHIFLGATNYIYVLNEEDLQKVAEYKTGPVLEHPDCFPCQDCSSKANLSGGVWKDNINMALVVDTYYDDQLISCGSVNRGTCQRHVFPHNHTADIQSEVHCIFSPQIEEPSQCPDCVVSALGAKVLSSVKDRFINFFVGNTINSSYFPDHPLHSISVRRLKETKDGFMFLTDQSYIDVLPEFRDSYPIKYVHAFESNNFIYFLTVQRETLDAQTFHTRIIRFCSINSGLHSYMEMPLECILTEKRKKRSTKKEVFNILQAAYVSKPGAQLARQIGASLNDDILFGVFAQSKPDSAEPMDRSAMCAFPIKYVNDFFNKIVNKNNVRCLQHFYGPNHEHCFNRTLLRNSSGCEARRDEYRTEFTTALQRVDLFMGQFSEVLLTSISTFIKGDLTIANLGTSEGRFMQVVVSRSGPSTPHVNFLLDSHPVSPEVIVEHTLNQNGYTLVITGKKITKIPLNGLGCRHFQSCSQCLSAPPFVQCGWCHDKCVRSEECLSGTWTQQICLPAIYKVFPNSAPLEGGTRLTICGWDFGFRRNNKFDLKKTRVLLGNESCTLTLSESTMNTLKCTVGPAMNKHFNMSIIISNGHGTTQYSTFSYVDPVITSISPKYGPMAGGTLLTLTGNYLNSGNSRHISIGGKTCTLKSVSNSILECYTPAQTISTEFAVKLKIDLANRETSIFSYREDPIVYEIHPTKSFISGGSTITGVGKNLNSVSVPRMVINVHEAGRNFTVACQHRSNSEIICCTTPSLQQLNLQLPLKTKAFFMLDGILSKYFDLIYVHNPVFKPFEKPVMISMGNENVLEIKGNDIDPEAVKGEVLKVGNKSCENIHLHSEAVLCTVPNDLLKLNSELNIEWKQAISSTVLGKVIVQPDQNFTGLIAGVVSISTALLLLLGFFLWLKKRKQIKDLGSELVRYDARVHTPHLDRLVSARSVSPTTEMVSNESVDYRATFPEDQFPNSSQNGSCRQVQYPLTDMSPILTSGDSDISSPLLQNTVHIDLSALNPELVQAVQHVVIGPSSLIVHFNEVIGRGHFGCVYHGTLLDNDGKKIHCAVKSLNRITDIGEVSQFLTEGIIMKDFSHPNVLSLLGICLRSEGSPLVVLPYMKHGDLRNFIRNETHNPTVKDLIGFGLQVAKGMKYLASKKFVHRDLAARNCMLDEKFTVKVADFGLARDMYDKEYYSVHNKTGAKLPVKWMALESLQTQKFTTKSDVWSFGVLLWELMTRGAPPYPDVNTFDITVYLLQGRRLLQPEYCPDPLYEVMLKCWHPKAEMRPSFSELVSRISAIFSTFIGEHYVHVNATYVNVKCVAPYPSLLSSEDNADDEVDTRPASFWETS

[15] = Antiproliferative activity against human SW403 cells after 72 hrs by luciferase based assay; format: functional, cell-based; conditions: SW-403, 72 h; summary of the method: as §2
[16] = Half life in Beagle dog at 5 mg/kg, iv administered as single dose; format: ADME, organism-based, Canis lupus familiaris; set-up: dose 5 mg/kg, route intravenous; conditions: in vivo; summary of the method: as §1
[17] = target: Cytochrome P450 3A4 (Homo sapiens, UniProt P08684); assay: Inhibition of human CYP3A4; format: ADME
Chain of Cytochrome P450 3A4 (P08684 whole entry): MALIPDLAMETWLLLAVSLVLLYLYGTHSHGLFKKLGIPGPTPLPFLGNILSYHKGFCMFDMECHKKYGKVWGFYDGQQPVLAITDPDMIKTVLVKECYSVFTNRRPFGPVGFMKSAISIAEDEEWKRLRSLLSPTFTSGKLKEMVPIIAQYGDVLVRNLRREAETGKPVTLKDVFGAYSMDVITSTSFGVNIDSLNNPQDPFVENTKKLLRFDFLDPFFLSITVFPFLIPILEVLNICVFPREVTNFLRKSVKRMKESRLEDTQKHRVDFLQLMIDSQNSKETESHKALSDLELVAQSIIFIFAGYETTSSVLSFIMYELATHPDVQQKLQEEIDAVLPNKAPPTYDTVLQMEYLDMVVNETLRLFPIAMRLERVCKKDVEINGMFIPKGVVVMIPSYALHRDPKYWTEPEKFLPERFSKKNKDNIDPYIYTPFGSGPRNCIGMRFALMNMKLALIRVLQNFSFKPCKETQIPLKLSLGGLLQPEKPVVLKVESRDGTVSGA

[18] = target: T1, Cell division cycle 7-related protein kinase (Homo sapiens, UniProt O00311); assay: Inhibition of human Cdc7 in human A2780 cells assessed as inhibition of Ser40 phosphorylation of Mcm2 protein at 3 uM up to 24 hrs; format: cell-based
T1 sequence (O00311 whole entry, looked up): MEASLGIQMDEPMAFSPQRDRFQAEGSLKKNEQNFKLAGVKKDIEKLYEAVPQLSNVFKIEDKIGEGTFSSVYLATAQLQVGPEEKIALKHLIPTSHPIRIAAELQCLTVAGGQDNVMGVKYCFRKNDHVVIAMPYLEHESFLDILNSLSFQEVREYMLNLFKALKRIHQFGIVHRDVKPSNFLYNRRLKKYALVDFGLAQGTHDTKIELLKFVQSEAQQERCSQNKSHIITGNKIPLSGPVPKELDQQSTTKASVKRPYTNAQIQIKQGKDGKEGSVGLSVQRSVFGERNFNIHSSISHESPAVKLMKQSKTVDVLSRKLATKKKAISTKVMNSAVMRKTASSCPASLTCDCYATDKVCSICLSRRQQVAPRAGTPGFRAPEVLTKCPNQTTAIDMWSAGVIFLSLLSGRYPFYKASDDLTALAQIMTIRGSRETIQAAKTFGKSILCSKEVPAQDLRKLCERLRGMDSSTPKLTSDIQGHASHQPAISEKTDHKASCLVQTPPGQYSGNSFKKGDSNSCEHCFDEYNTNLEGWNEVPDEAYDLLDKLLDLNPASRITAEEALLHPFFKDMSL
Summary of the method: (§4)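 Time course in A2780 cells held at 3 µM for up to 24 h. Extracts were made in 50 mmol/L Tris-HCl pH 6.8, 1% SDS, 1 mmol/L DTT with 10 s sonication, loaded at 15 µg per lane, and immunoblotted with antiphosphopeptide antibodies to MCM2 Ser40 and Ser53. Cleaved caspase 3 was also probed.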

[19] = tested on: Rattus norvegicus; assay: Antitumor activity against DMBA-induced mammary carcinoma in CD OFA rat assessed as duration of tumor stabilization maintenance at 20 mg/kg, po administered for 10 days; format: functional
Summary of the method: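 DMBA tumors induced in female CD OFA rats by single intragastric 20 mg DMBA in sesame oil; after about 50 days, rats with a mammary tumor of at least 1 cm given 20 mg/kg orally twice daily for 10 days in glucose solution, or vehicle; 10 per group; tumor volume by Vernier calipers.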

[20] = Clearance in nu/nu mouse at 10 mg/kg, iv administered as single dose; format: ADME, organism-based; set-up: dose 10 mg/kg, route intravenous; conditions: in vivo; summary of the method: as §1
[21] = target: Insulin receptor (Homo sapiens, UniProt P06213); assay: Inhibition of IR
[22] = target: Serine/threonine-protein kinase Nek6 (Homo sapiens, UniProt Q9HC98); assay: Inhibition of NEK6
Chain of Serine/threonine-protein kinase Nek6 (Q9HC98 whole entry): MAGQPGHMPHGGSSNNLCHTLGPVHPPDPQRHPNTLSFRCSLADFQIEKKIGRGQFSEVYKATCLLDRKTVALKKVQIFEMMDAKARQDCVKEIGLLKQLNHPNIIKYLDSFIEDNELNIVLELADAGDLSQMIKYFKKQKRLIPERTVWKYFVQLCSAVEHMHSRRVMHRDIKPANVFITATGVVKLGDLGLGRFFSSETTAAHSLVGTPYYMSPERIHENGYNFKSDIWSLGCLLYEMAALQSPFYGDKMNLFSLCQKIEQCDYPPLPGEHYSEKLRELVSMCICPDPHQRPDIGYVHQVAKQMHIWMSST

[23] = Tmax in nu/nu mouse at 10 mg/kg, po administered as single dose; format: ADME, organism-based; set-up: dose 10 mg/kg, route oral; conditions: in vivo; summary of the method: as §3
[24] = AUC (0 to infinity) in Beagle dog at 5 mg/kg, iv administered as single dose; format: ADME, organism-based, Canis lupus familiaris; set-up: time infinity, dose 5 mg/kg, route intravenous; conditions: plasma; summary of the method: as §1
[25] = Half life in Wistar rat at 20 mg/kg, po administered as single dose; conditions: in vivo
[26] = Metabolic stability in human hepatocytes expressing CYP3A4 assessed as drug remaining after 1 hr; format: ADME, cell-based, Hepatocyte; conditions: read-out: Stability
[27] = tested on: SW48; assay: Antiproliferative activity against human SW48 cells after 72 hrs by luciferase based assay; format: functional, cell-based; conditions: SW48, 72 h; summary of the method: as §2
[28] = Volume of distribution at steady state in Beagle dog at 5 mg/kg, iv administered as single dose; format: ADME, organism-based, Canis lupus familiaris; set-up: dose 5 mg/kg, route intravenous; conditions: in vivo, read-out: Vdss
Summary of the method: (§5)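 Overnight-fasted Beagle dogs, 2 per sex, in a crossover design: 5 mg/kg iv and 10 mg/kg po, two weeks apart, in 5% dextrose. Jugular blood was drawn up to 48 h, and urine was collected over 0–8, 8–24 and 24–48 h. Samples were assayed by LC/MS/MS and analysed noncompartmentally.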

[29] = Cmax in Wistar rat at 10 mg/kg, iv administered as single dose; format: ADME, organism-based; set-up: dose 10 mg/kg, route intravenous; conditions: in vivo; summary of the method: as §1
[30] = Oral bioavailability in Beagle dog at 10 mg/kg administered as single dose; format: ADME, organism-based, Canis lupus familiaris; conditions: in vivo; summary of the method: as §5
[31] = tested on: L-363; assay: Antiproliferative activity against human L363 cells after 72 hrs by luciferase based assay; format: functional, cell-based; conditions: L-363, 72 h; summary of the method: as §2
[32] = target: Proto-oncogene tyrosine-protein kinase receptor Ret (Homo sapiens, UniProt P07949); assay: Inhibition of RET
Chain of Proto-oncogene tyrosine-protein kinase receptor Ret (P07949 whole entry): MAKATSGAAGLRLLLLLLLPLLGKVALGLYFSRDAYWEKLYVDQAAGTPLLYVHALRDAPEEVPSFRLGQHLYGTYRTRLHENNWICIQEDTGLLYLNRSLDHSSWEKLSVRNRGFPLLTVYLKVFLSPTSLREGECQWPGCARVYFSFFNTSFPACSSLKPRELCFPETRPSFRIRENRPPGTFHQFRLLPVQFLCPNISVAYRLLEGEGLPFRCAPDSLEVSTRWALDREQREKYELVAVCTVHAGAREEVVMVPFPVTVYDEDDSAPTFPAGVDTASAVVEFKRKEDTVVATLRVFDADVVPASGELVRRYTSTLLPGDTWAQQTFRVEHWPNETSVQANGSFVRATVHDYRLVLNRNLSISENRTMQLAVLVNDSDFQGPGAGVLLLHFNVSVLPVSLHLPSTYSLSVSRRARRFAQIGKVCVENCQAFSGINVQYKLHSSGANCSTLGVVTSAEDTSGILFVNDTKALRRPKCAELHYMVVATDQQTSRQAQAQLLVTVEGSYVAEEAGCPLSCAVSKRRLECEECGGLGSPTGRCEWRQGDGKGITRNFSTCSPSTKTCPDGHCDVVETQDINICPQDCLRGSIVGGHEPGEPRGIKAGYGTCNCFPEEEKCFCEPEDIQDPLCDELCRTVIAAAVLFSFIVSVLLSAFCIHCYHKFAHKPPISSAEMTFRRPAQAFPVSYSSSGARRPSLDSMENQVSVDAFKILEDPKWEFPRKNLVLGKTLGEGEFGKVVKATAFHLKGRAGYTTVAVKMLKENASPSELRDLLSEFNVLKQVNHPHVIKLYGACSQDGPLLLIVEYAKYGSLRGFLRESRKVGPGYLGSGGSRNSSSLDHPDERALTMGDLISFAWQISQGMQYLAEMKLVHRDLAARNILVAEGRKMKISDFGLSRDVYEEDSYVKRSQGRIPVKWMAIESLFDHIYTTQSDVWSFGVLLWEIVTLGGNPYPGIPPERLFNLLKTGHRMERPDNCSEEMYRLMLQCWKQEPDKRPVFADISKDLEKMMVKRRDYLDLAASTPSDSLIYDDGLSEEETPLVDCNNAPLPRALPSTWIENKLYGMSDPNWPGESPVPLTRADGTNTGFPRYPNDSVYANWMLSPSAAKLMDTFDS

[33] = target: RAC-alpha serine/threonine-protein kinase (Homo sapiens, UniProt P31749); assay: Inhibition of AKT1
Chain of RAC-alpha serine/threonine-protein kinase (P31749 whole entry): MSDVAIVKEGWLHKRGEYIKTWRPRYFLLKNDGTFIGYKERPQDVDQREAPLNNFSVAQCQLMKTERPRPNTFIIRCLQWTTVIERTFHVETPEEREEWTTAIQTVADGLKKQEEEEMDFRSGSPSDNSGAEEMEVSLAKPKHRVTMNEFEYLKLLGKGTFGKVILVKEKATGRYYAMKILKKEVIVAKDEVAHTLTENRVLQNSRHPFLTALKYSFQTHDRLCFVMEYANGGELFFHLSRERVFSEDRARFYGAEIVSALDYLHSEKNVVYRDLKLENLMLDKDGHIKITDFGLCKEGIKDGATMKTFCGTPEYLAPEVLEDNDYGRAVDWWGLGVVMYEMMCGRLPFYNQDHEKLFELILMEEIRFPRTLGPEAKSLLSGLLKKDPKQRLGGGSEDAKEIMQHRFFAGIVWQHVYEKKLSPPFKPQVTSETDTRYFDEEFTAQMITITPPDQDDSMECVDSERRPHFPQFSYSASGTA

[34] = tested on: Rattus norvegicus; assay: Oral bioavailability in Wistar rat at 20 mg/kg, po administered as single dose; conditions: in vivo
[35] = target: T1, Cell division cycle 7-related protein kinase; assay: Inhibition of human Cdc7 in human A2780 cells assessed as inhibition of Ser53 phosphorylation of Mcm2 protein at 3 uM up to 24 hrs; format: cell-based; summary of the method: as §4
[36] = tested on: A2780; assay: Induction of apoptosis in human A2780 cells assessed as caspase 3 activation at 3 uM up to 24 hrs; format: functional, cell-based
Summary of the method: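 A2780 cells held at 3 µM for up to 24 h; extracts in Tris-HCl pH 6.8 with 1% SDS and DTT, 15 µg protein per lane; cleaved caspase 3 detected by Western blot.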

[37] = target: Cyclin-dependent kinase 5/CDK5 activator 1 (Homo sapiens, UniProt Q00535); assay: Inhibition of CDK5/p25; format: protein-complex assay
[38] = target: Vascular endothelial growth factor receptor 3 (Homo sapiens, UniProt P35916); assay: Inhibition of VEGFR3

For `Nc1nccc(-c2cc3c([nH]2)[C@@H](CCF)CNC3=O)n1`, the pIC50 [1] was < 5.40, the pIC50 [2] was < 5.40 and the AUC(0-inf) [3] was 6.4 µM·h. For the same compound, the pIC50 [4] was < 5.40, the pIC50 [5] was 6.17 and the AUC(0-inf) [6] was 5 µM·h. The Cmax [7] was 8.9 µM, the Activity [8] was “Not Active” and the pIC50 [9] was 6.44. The pIC50 [10] was 5.60, the Cmax [11] was 2 µM and the CL (mL.min-1.kg-1) [12] was 5. For the same compound, the bioavailability [13] was 53%, the pIC50 [14] was < 5.40 and the pIC50 [15] was 6.22. The half-life [16] was 36 min, the Activity [17] was “Not Active” and the Activity [18] was “Active”. For the same compound, the Activity [19] was 35 days, the clearance [20] was 3.7 L/h/kg and the pIC50 [21] was < 5.40. The pIC50 [22] was < 5.40, the Tmax [23] was 30 min and the AUC(0-inf) [24] was 6.3 µM·h. It also gave a half-life [25] of 372 min, a remaining at 1 h [26] of 95% and a pIC50 [27] of 6.05. It also gave a Vd [28] of 2.1 L/kg, a Cmax [29] of 15.7 µM and a bioavailability [30] of 51%. The pIC50 [31] was 5.89, the pIC50 [32] was < 5.40 and the pIC50 [33] was < 5.40. For the same compound, the F [34] was 33%, the Activity [35] was “Active” and the Activity [36] was “Active”. For the same compound, the pIC50 [37] was 5.79 and the pIC50 [38] was < 5.40.
